The nature of assay [1]: Cytotoxicity against human Doay cells. The assay is classed as functional, cell-based.
Assay [2] concerns HeLa. Description: Cytotoxicity against human HeLa cells by MTT method. Format: functional. The settings on record: read-out: ED50. On the technique in general: Tetrazolium dyes change colour on reduction, which living cells bring about.
Assay [3] deals with MCF7. Description: Cytotoxicity against human MCF7 cells by MTT method. The assay is classed as functional. The note with it: MCF7, read-out: ED50.
For assay [4], the system named is HEp-2. Description: Cytotoxicity against human Hep2 cells. The assay is classed as functional, cell-based.
Assay [5] has as its system MCF7. Description: Cytotoxicity against human MCF7 cells. The assay is classed as functional, cell-based.
The subject of assay [6] is HEp-2. In words: Cytotoxicity against human Hep2 cells by MTT method. The note with it: HEp-2, read-out: ED50. Format: functional.
Assay [7] is described as follows: Cytotoxicity against human Doay cells by MTT method. Format: functional. The settings on record: read-out: ED50.
In assay [8] the test system is HeLa. In words: Cytotoxicity against human HeLa cells. Format: functional, cell-based.
The test system of assay [9] is RAW264.7. In words: Reduction of LPS-induced COX2 expression in mouse Raw264.7 cells at 10 uM preincubated for 5 mins before LPS challenge relative to control. Details: scale not given: the % may be the effect or the level left. Format: functional. In a few lines: (§1)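 RAW 264.7 murine macrophages grown in DMEM with 10% heat-inactivated FBS at 37 °C, 5% CO2, plated at 3 × 10^6 cells per 60 mm dish. Compound added 5 min before LPS (0.01 µg/mL), then 16 h incubation. Lysates were analysed by Western blot against iNOS and COX-2 (1:1000), with β-actin as loading control and ECL detection. Band IOD was expressed relative to the LPS-only control; one-way ANOVA with Student-Newman-Keuls test.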

Assay [10] has as its system RAW264.7. In words: Reduction of LPS-induced iNOS expression in mouse Raw264.7 cells at 10 uM preincubated for 5 mins before LPS challenge relative to control. The assay is classed as functional. Further details: scale not given: the % may be the effect or the level left. An outline of the steps: as §1

8 molecules from ChEMBL document CHEMBL1140187, “Anti-inflammatory cembranoids from the soft corals Sinularia querciformis and Sinularia granosa” (J Nat Prod, 2008) can be followed below.

Broadly, the IC50 is the concentration at which inhibition is half-maximal.

In the case of `C=C1C(=O)O[C@]2(C)CC[C@@H]1C[C@H](O)[C@@]1(C)CC[C@H](OC(C)=O)[C@@](C)(CCC2=O)O1` [QUERCIFORMOLIDE A], the IC50 (in [1]; in the assay with HEp-2 [4]; with MCF7 [5]; in the assay on HeLa [8]) was > 20 µg/mL each time. In addition, the EC50 (in the assay on HeLa [2]; in the assay on MCF7 [3]; in the assay with HEp-2 [6]; in assay [7]) was > 20 µg/mL each time.
As for `C=C1C(=O)O[C@]2(C)CC[C@@H]1C[C@H](O)[C@@]1(C)CC[C@H](O1)[C@](C)(O)CC[C@H]2O` [QUERCIFORMOLIDE D], the IC50 (in assay [1]; with HEp-2 [4]; in the assay on HeLa [8]) was > 20 µg/mL in each case. Besides, the EC50 (in the assay on HeLa [2]; in the assay with MCF7 [3]; with HEp-2 [6]; in assay [7]) was > 20 µg/mL throughout.
`C=C1C(=O)O[C@]2(C)CC[C@@H]1C[C@H](O)[C@@]1(C)CC[C@H](O1)[C@](C)(O)CCC2=O`: the IC50 (in assay [1]; in the assay with HEp-2 [4]; in the assay with HeLa [8]) was > 20 µg/mL in each case. Moreover, the EC50 (in the assay on HeLa [2]; in the assay on MCF7 [3]; in the assay with HEp-2 [6]; in [7]) was > 20 µg/mL each time. Further, the Activity in the assay with RAW264.7 [9] was found to be 17.4%.
With `C=C1C(=O)O[C@]2(C)CC[C@@H]1C[C@H](O)[C@@]1(C)CC[C@H](O1)[C@](C)(O)CC[C@H]2OC(C)=O` [QUERCIFORMOLIDE B], the IC50 (in assay [1]; with HEp-2 [4]; in the assay with HeLa [8]) was > 20 µg/mL in each case. Moreover, the EC50 (in the assay on HeLa [2]; in the assay with MCF7 [3]; in the assay with HEp-2 [6]; in [7]) was > 20 µg/mL each time.
Take `C=C1C(=O)O[C@]2(C)CC[C@@H]1C[C@H](OC(C)=O)[C@@]1(C)CC[C@H](O1)[C@](C)(O)CCC2=O`: the IC50 (in [1]; with HEp-2 [4]; in the assay with HeLa [8]) was > 20 µg/mL in each case. In addition, the EC50 (in the assay on HeLa [2]; in the assay with MCF7 [3]; in the assay with HEp-2 [6]; in [7]) was > 20 µg/mL throughout. The Activity is on record as 14% in the assay on RAW264.7 [9] and 20.3% with RAW264.7 [10].
For the molecule `C=C1C(=O)O[C@]2(C)CC[C@@H]1C[C@H](OC(C)=O)[C@@]1(C)CC[C@H](O1)[C@](C)(O)CC[C@H]2OC(C)=O` [QUERCIFORMOLIDE C], the IC50 (in assay [1]; with HEp-2 [4]; in the assay with HeLa [8]) was > 20 µg/mL each time. In addition, the EC50 (in the assay on HeLa [2]; in the assay with MCF7 [3]; with HEp-2 [6]; in assay [7]) was > 20 µg/mL each time. The molecule further gave an Activity in the assay on RAW264.7 [10] of 23.7%.
Consider `C=C1C(=O)O[C@]2(C)CC[C@@H]1C[C@H](OC(C)=O)[C@@]1(C)CC[C@H](O1)C(=C)CC[C@H]2OC(C)=O` [GRANOSOLIDE B], for which the IC50 (in [1]; with HEp-2 [4]; with HeLa [8]) was > 20 µg/mL each time. Moreover, the EC50 (with HeLa [2]; in the assay with MCF7 [3]; in the assay on HEp-2 [6]; in [7]) was > 20 µg/mL each time.
For the molecule `C=C1C(=O)O[C@]2(C)CC[C@@H]1C[C@H](O)[C@@]1(C)CC[C@H](O1)C(=C)CC[C@H]2OC(C)=O` [GRANOSOLIDE A], the IC50 (in assay [1]; with HEp-2 [4]; in the assay with HeLa [8]) was > 20 µg/mL in each case. In addition, the EC50 (with HeLa [2]; in the assay with MCF7 [3]; in the assay on HEp-2 [6]; in [7]) was > 20 µg/mL each time.
